# Paper PMC12530853 (RSC Advances, 2025)
# Entries after “also recorded” stand apart in the source; their conditions may differ.
# Columns and labels:
# [1] = test system: CYP24A1 mRNA in HEK293T cells; assay: CYP24A1 mRNA levels by quantitative PCR; type: cell-based
# C. albicans ATCC 14053 = assay: Minimum inhibitory concentration; type: cell-based; conditions: Candida albicans, ATCC14053, read-out: Minimum inhibitory concentration (MIC) C. albicans ATCC 14053
# Method in brief: (§1)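 Exponential-phase yeast were washed three times in PBS and suspended at 1 × 10^3 CFU/mL in RPMI 1640. Test compound and fluconazole comparator were twofold serially diluted in microplates, each concentration in triplicate wells. Growth was read as OD600, from which the MIC was determined.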
# C. albicans ATCC 10231 [2] = assay: Minimum inhibitory concentration; type: cell-based; conditions: Candida albicans, ATCC10231, read-out: Minimum inhibitory concentration (MIC) C. albicans ATCC 10231
# Method in brief: as §1
# [3] = Cytotoxicity, CCK-8 assay; type: cell-based; conditions: human, HUVECs (human umbilical vein endothelial cells)
# C. albicans ATCC 90028 = assay: Activity against additional fungal strains; type: cell-based; conditions: Table 2; no quantity or unit printed
# Method in brief: (§2)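 Fungi in exponential phase were washed three times in PBS and resuspended at 1 × 10^3 CFU mL−1 in RPMI 1640. Test compound and fluconazole were serially diluted twofold in 96-well plates, in triplicate wells per concentration. MIC was derived from OD600 readings.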
# FO MYA 3461 = assay: Activity against additional fungal strains; type: cell-based; conditions: Table 2; no quantity or unit printed
# Method in brief: as §2
# C. albicans ATCC 10231 [4] = assay: Time–kill kinetics; type: cell-based; conditions: 8 × MIC, after 8 h
# Method in brief: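 C. albicans in exponential phase was diluted to 1.5 × 10^6 cells per mL in RPMI 1640, in 5 mL tubes. Drug was added and tubes were shaken at 200 rpm and 30 °C. 100 μL aliquots went to microtiter wells, were incubated at 37 °C, and OD600 was read to estimate cell concentration.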
# [5] = test system: C. albicans ATCC 10231 biofilm; assay: Biofilm eradication; type: cell-based; conditions: in vitro
# Method in brief: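 Overnight C. albicans was adjusted to 1 × 10^6–10^7 CFU mL−1 and grown statically for 24 h at 37 °C to give mature biofilms. After two PBS rinses, biofilms were treated with test compound in fresh medium for 24 h at 37 °C; amphotericin B was the positive control and medium alone the negative control. Staining used 0.1% crystal violet for 15 min, then 95% ethanol solubilisation and OD590. Eradication (%) = [1 − OD_test/OD_negative] × 100.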
# Calcein leakage assay = conditions: liposomes mimicking fungal membranes
# Method in brief: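 Large unilamellar vesicles of DOPC/DOPE/PI (2:1:1) with 15 wt% ergosterol were made by film hydration in 80 mM calcein, 50 mM HEPES, 100 mM NaCl, 0.3 mM EDTA, pH 7.4. They were freeze–thawed 10×, extruded through 100 nm filters, gel-filtered, and quantified by total phosphorus. Test compound was added in HEPES buffer with 5% DMF. Read at ex 490/em 520 nm; % leakage = (Ft−Fmin)/(Fmax−Fmin)×100, with Fmax from 1% Triton X-100.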
# F. solani 46492 = assay: Activity against additional fungal strains; type: cell-based; conditions: Table 2; no quantity or unit printed
# Method in brief: as §2
# [6] = test system: A. brasiliensis TCC 16404; assay: Activity against additional fungal strains; type: cell-based; conditions: Table 2; no quantity or unit printed
# Method in brief: as §2
# [7] = test system: metabolic clearance of 1,25(OH)2D3 in HEK293T cells; assay: Retention of 1,25; type: cell-based; conditions: 10^−7 M compound; after 24 h; LC-MS/MS
# [8] = test system: various bacteria and fungi; assay: Broad-spectrum antibacterial and antifungal MIC; type: cell-based; conditions: read-out: MIC (broad-spectrum antibacterial and antifungal activity)
# C. albicans ATCC 10231 [9] = assay: SYTOX Green membrane integrity assay; type: cell-based; conditions: 4 × MIC; over 20 min
# Method in brief: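 Overnight C. albicans was washed three times in PBS and set to OD600 0.2 in PBS. Cells were loaded with 0.3 μM SYTOX Green in the dark. Once the signal plateaued, test compound in PBS/DMF (final DMF 0.5%) was added. Fluorescence (ex 504 nm, em 523 nm) was monitored continuously for 1–2 h.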
# [10] = test system: C. albicans ATCC 10231 biofilm; assay: Inhibition of biofilm formation; type: cell-based; conditions: in vitro
# Method in brief: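 Exponential-phase fungi at 1 × 10^6 CFU mL−1 in RPMI 1640 were allowed to adhere for 1.5 h at 37 °C, then washed twice with PBS. Fresh RPMI containing graded concentrations of test compound was added for 24 h at 37 °C in the dark. Adherent cells were stained for 3 h at 37 °C and OD was read. Results are given as % inhibition of formation.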
# CYP24A1 = target: T1, CYP24A1 (Homo sapiens, UniProt Q07973); assay: CYP24-inhibition assay; type: biochemical
# T1 sequence (Q07973 36-514): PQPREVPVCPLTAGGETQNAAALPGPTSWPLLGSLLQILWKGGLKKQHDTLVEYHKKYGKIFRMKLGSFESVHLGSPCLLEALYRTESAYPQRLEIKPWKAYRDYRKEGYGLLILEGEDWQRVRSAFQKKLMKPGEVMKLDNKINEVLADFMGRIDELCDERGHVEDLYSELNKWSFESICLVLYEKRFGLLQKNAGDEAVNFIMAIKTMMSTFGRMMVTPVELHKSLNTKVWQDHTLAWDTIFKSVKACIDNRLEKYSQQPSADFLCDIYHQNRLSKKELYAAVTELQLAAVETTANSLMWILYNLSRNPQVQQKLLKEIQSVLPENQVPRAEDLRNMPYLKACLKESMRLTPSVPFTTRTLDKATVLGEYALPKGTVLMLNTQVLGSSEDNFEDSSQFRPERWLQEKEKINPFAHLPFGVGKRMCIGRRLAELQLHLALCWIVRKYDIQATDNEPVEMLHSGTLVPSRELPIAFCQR
# Method in brief: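 Reconstituted system: 5 nM CYP24, 0.5 μM adrenodoxin and 0.05 μM adrenodoxin reductase in 100 mM Tris–HCl pH 7.4 with 1 mM EDTA. Test compound (50–200 μM) was preincubated for 15 min at room temperature. 5 μM 1,25-D3 and 1 mM NADPH were then added for 10 min at 37 °C. The reaction was stopped with 4 volumes of chloroform/methanol 3:1, and conversion was measured by C18 HPLC with UV detection at 265 nm.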
# [11] = Cytotoxicity, CCK-8 assay; type: cell-based; conditions: human, Caco-2
# rabbit red blood cells = assay: Hemolysis assay; type: cell-based
# Method in brief: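 Rabbit erythrocytes (4% v/v in PBS) were mixed 1:1 with test compound in PBS, giving final concentrations of 2–256 μg mL−1, and incubated for 1 h at 37 °C. Samples were centrifuged at 1000g for 5 min and supernatant A490 was read. Controls were 1% Triton X-100 and PBS. Hemolysis (%) = [(sample − PBS)/(Triton − PBS)] × 100, in triplicate.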
# C. albicans ATCC 24433 = assay: Activity against additional fungal strains; type: cell-based; conditions: Table 2; no quantity or unit printed
# Method in brief: as §2
# F. solani 52628 = assay: Activity against additional fungal strains; type: cell-based; conditions: Table 2; no quantity or unit printed
# Method in brief: as §2
# C. albicans ATCC 10231 [12] = assay: Drug-resistance study; type: cell-based; conditions: after 28 serial passages
# Method in brief: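 Resistance development in C. albicans: the MIC of the test compound was first determined by the fungal broth microdilution method, then that determination was repeated continuously over 28 days.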
compound,measurement,setting,value
"C=C1/C(=C\C=C2/CCC[C@]3(C)[C@@H]([C@H](C)CCCC(C)(C)O)CC[C@@H]23)C[C@@H](O)C[C@@H]1O [1,25(OH)2D3, 1,25-dihydroxyvitamin D3, reference compound]","CYP24A1 mRNA levels, 1,25(OH)2D3 alone","[1]; 10^−9 M, 24 h, HEK293T cells",significantly increased
"Cc1ccc(C=Nc2nc[nH]n2)c(O)c1 [3a, 2-{[(1H-1,2,4-Triazol-3-yl)imino]methyl}-5-methylphenol]",MIC,C. albicans ATCC 14053,128 µg/mL
same,MIC,C. albicans ATCC 10231 [2],64 µg/mL
"O=[N+]([O-])c1ccc(C=Nc2nc[nH]n2)c(O)c1 [3b, 2-{[(1H-1,2,4-Triazol-3-yl)imino]methyl}-5-nitrophenol]",MIC,C. albicans ATCC 14053,64 µg/mL
same,MIC,C. albicans ATCC 10231 [2],64 µg/mL
"Oc1ccc(O)c(C=Nc2ncn[nH]2)c1 [3c, 2-{[(1H-1,2,4-Triazol-5-yl)imino]methyl}benzene-1,4-diol]","viability at 24 h, 64 μg mL^−1",[3],> 95%
same,"viability at 24 h, 128 μg mL^−1",[3],> 80%
same,Interaction against varied fungal strains: C. albicans ATCC 90028,C. albicans ATCC 90028,16
same,Interaction against varied fungal strains: FO MYA 3461,FO MYA 3461,32
same,Time–kill: growth of C. albicans ATCC 10231,C. albicans ATCC 10231 [4],complete inhibition
same,Disruption of pre-formed mature biofilms,[5],significantly disrupted
same,Calcein leakage from LUVs,Calcein leakage assay,induced leakage of the contents in a dose-dependent manner
same,"CYP24A1 mRNA expression, co-treatment with 1,25(OH)2D3","[1]; 3c 10^−10 M + 1,25(OH)2D3 10^−9 M, 24 h, relative to 1,25(OH)2D3 alone",markedly enhanced
same,"CYP24A1 mRNA expression, compound alone","[1]; 10^−7 M, HEK293T cells, versus solvent control",did not affect; also recorded: did not alter
same,"Up-regulation of CYP24A1 mRNA levels when combined with 1,25(OH)2D3","[1]; cellular models, combined with 1,25(OH)2D3",approximately twofold
same,Interaction against varied fungal strains: F. solani 46492,F. solani 46492,32
same,MIC,C. albicans ATCC 14053,16 µg/mL
same,Interaction against varied fungal strains: A. brasiliensis TCC 16404,[6],32
same,"Average concentration of 1,25(OH)2D3 remaining in HEK293T cell culture",[7],495 pM
same,MIC,[8],16 µg/mL
same,SYTOX Green fluorescence (membrane integrity),C. albicans ATCC 10231 [9],gradual increase in fluorescence
same,Inhibition of C. albicans biofilm formation,[10],effectively inhibited
same,IC50,CYP24A1,202 µM
same,inhibition at 100 µM,CYP24A1; read-out: Inhibition of CYP24A1,32%
same,"viability at 24 h, 64 μg mL^−1",[11],> 95%
same,"viability at 24 h, 128 μg mL^−1",[11],> 80%
same,Hemolysis of rabbit red blood cells,"rabbit red blood cells; 16–128 μg mL^−1, 37 °C, 1 h",no significant hemolysis
same,Half hemolytic concentration (HC50),rabbit red blood cells; rabbit red blood cells,> 256 µg/mL
same,MIC,C. albicans ATCC 10231 [2],16 µg/mL
same,Interaction against varied fungal strains: C. albicans ATCC 24433,C. albicans ATCC 24433,16
same,Interaction against varied fungal strains: F. solani 52628,F. solani 52628,32
same,Increase of MIC value in resistance development,C. albicans ATCC 10231 [12],no more than 8 fold
"Oc1ccc(Cl)cc1C=Nc1ncn[nH]1 [3d, 2-{[(1H-1,2,4-Triazol-5-yl)imino]methyl}-4-chlorophenol]",MIC,C. albicans ATCC 14053,128 µg/mL
same,MIC,C. albicans ATCC 10231 [2],128 µg/mL
"CS(=O)(=O)c1ccc(C=Nc2ncn[nH]2)cc1 [3e, 1-[4-(Methylsulfonyl)phenyl]-N-(1H-1,2,4-triazol-5-yl)methanimine]",MIC,C. albicans ATCC 14053,128 µg/mL
same,MIC,C. albicans ATCC 10231 [2],128 µg/mL
"C(=Nc1ncn[nH]1)c1ccc(-c2ccccc2)cc1 [3f, 1-[(1,1′-Biphenyl)-4-yl]-N-(1H-1,2,4-triazol-5-yl)methanimine]",MIC,C. albicans ATCC 14053,128 µg/mL
same,MIC,C. albicans ATCC 10231 [2],128 µg/mL
